Assays:
CYP3A4 [1] = molecular target: T1, CYP3A4 (Homo sapiens, UniProt P08684); assay: Reversible inhibition of CYP3A4 assessed as conversion of testosterone to 6-beta-hydroxytestosterone at 10 uM relative to control; format: ADME; conditions: probe testosterone
CYP3A4 [2] = molecular target: T1, CYP3A4; assay: Time dependent inhibition of CYP3A4 assessed as conversion of testosterone to 6-beta-hydroxytestosterone at 10 uM relative to control; format: ADME; conditions: probe testosterone
How it was run: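 Rate of CYP3A4 conversion of testosterone (250 μM) to 6-β-hydroxytestosterone measured before and after a 30 min incubation with compound at 10 μM (in DMSO). Difference expressed as % loss.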

[3] = Oral bioavailability in Sprague-Dawley rat at 20 mg/kg; format: ADME, organism-based; conditions: in vivo
[4] = molecular target: Voltage-gated inwardly rectifying potassium channel KCNH2 (Homo sapiens, UniProt Q12809); assay: Inhibition of human ERG
Sequence of Voltage-gated inwardly rectifying potassium channel KCNH2 (Q12809 whole entry): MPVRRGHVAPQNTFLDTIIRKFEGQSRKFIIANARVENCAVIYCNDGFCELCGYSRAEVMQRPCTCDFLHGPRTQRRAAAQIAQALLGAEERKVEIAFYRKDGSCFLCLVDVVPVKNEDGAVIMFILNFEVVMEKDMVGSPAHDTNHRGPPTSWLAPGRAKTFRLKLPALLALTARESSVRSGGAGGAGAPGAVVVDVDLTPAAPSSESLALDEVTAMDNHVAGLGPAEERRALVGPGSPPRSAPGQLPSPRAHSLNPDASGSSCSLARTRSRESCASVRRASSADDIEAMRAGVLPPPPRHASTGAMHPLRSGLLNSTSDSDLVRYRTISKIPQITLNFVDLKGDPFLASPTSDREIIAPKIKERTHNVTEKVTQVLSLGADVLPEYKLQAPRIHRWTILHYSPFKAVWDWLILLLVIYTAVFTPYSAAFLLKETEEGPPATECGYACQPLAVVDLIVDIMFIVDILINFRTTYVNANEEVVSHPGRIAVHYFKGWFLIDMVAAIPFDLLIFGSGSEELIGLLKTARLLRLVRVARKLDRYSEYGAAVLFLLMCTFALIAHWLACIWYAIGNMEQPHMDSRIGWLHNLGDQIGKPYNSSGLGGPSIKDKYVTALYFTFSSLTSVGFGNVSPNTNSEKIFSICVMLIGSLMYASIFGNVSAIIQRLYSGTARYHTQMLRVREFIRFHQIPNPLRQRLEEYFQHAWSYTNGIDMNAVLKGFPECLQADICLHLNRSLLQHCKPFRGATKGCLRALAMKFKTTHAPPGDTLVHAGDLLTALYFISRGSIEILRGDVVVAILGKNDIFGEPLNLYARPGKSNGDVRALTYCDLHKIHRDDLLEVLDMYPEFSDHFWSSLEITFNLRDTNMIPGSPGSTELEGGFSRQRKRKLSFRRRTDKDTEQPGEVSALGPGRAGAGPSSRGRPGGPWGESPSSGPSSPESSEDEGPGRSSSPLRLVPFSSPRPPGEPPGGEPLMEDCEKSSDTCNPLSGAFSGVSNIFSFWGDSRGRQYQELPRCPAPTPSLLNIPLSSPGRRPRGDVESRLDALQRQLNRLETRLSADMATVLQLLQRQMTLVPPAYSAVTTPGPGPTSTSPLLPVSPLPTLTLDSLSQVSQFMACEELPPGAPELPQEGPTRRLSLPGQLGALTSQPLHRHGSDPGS

Renin [5] = molecular target: T2, Renin (Homo sapiens, UniProt P00797); assay: Inhibition of renin in human plasma using Q-FRET substrate pretreated for 10 mins before substrate addition measured after 1 hr
T2 sequence (P00797 whole entry): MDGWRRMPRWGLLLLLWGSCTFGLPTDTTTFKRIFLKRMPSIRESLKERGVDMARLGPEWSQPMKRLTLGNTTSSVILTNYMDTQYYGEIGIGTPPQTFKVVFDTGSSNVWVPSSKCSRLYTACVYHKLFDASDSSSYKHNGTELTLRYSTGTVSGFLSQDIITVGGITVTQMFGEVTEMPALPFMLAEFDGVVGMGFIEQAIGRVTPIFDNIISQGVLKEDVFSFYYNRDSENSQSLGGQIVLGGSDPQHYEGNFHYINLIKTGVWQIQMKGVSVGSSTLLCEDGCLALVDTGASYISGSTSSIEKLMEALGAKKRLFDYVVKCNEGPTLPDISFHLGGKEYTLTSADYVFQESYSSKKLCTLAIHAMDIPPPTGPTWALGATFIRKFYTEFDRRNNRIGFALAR

Renin [6] = molecular target: T2, Renin; assay: Inhibition of human recombinant renin using Q-FRET substrate after 3 hrs by fluorescence assay
[7] = Oral bioavailability in Sprague-Dawley rat at 30 mg/kg; format: ADME, organism-based; conditions: in vivo
[8] = Oral bioavailability in Sprague-Dawley rat at 3 mg/kg; format: ADME, organism-based; conditions: in vivo

T1 sequence (P08684 whole entry): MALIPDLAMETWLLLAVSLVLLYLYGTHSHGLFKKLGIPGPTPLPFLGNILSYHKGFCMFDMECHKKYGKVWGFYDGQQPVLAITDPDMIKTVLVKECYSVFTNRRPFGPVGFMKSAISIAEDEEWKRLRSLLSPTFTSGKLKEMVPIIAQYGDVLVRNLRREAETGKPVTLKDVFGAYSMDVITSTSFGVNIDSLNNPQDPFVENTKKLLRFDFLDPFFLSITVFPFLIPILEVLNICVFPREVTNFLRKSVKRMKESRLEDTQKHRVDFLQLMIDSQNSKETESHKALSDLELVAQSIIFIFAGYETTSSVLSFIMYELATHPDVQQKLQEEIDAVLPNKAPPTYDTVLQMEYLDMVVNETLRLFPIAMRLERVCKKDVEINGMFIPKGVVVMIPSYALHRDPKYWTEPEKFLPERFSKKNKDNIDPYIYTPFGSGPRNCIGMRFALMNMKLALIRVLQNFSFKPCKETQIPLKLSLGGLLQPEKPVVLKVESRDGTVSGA

Structure (SMILES) | activity % at 10 µM (CYP3A4 [1]) [%] | inhibition at 10 µM (CYP3A4 [2]) [%] | bioavailability [3] [%] | Ki [4] [nM] | IC50 (Renin [5]) [nM] | IC50 (Renin [6]) [nM] | bioavailability [7] [%] | bioavailability [8] [%]
COCCCc1cc(CN(C(=O)[C@H]2CNCC[C@@H]2c2ccc(OCCOc3c(Cl)cc(C)cc3Cl)cc2)C2CC2)cc(OCCOC)c1 | 9 | 27 | 27 | 800 | – | – | – | –
COCCCc1cc(CN(C(=O)[C@H]2CNCC[C@@H]2c2ccccc2)C2CC2)cc(OCCOC)c1 | 33 | 0 | – | 7200 | 580 | 150 | – | –
COCCCc1cc(CN(C(=O)[C@H]2CNCC[C@@H]2c2cccnc2)C2CC2)cc(OCCOC)c1 | 75 | 9 | 61 | > 29000 | 140 | 45 | – | –
COCCCc1cc(CN(C(=O)[C@H]2CNCC[C@@H]2c2ccn(C)c(=O)c2)C2CC2)cc(OCCOC)c1 | 78 | 0 | 3 | > 29000 | – | – | – | –
CCn1ccc([C@H]2CCNC[C@@H]2C(=O)N(Cc2cc(CCCOC)cc(OCCOC)c2)C2CC2)cc1=O | 70 | 5 | 1 | > 29000 | 460 | 200 | – | –
COCCCc1cc(CN(C(=O)[C@H]2CNCC[C@@H]2c2cc(=O)n(C)c(C)c2C)C2CC2)cc(OCCOC)c1 | 41 | 0 | 0 | > 29000 | 80 | 25 | – | –
COCCCc1cc(CN(C(=O)[C@H]2CNCC[C@@H]2c2cc(=O)n(C)c3ccccc23)C2CC2)cc(OCCOC)c1 | 100 | 5 | 1 | 28000 | 39 | 13 | – | –
COCCCc1cc(CN(C(=O)[C@H]2CNCC[C@@H]2c2cc(=O)n(C)c3cc(Cl)ccc23)C2CC2)cc(OCCOC)c1 | – | 4 | 20 | – | 8 | 2 | – | –
Cn1ccc([C@H]2CCNC[C@@H]2C(=O)N(Cc2cccc(Cl)c2Cl)C2CC2)cc1=O | 61 | 37 | 23 | 13000 | 42 | 20 | – | –
COCCCc1ccc(Cl)c(CN(C(=O)[C@H]2CNCC[C@@H]2c2ccn(C)c(=O)c2)C2CC2)c1 | – | 29 | 14 | – | 25 | 8 | – | –
COCCCc1cc(Cl)cc(CN(C(=O)[C@H]2CNCC[C@@H]2c2ccn(C)c(=O)c2)C2CC2)c1 | 23 | 1 | – | 7600 | 6.5 | 3 | 28 | –
COCCc1cc(Cl)c(Cl)c(CN(C(=O)[C@H]2CNCC[C@@H]2c2ccn(C)c(=O)c2)C2CC2)c1 | 68 | 23 | 18 | 11000 | 2.2 | 0.6 | – | –
Cn1ccc([C@H]2CCNC[C@@H]2C(=O)N(Cc2cc(CCCC#N)cc(Cl)c2Cl)C2CC2)cc1=O | 55 | 20 | 7 | 8400 | 10 | 4.9 | – | –
Cn1ccc([C@H]2CCNC[C@@H]2C(=O)N(Cc2cc(CCC#N)cc(Cl)c2Cl)C2CC2)cc1=O | 52 | 15 | 8 | 17000 | 17 | 8.5 | – | –
CC(=O)NCCc1cc(Cl)c(Cl)c(CN(C(=O)[C@H]2CNCC[C@@H]2c2ccn(C)c(=O)c2)C2CC2)c1 | 97 | 0 | 0 | > 29000 | 9 | 4.5 | – | –
COC(=O)NCCc1cc(Cl)c(Cl)c(CN(C(=O)[C@H]2CNCC[C@@H]2c2ccn(C)c(=O)c2)C2CC2)c1 | 45 | 56 | 1 | 15000 | 210 | 61 | – | –
COCCNc1cc(Cl)c(Cl)c(CN(C(=O)[C@H]2CNCC[C@@H]2c2ccn(C)c(=O)c2)C2CC2)c1 | 71 | 0 | 1 | 18000 | 26 | 7.1 | – | –
COCCCc1cc(C)c(C)c(CN(C(=O)[C@H]2CNCC[C@@H]2c2ccn(C)c(=O)c2)C2CC2)c1 | – | 15 | – | – | 1 | 0.6 | 7 | –
COCCCc1cc(Br)cc(CN(C(=O)[C@H]2CNCC[C@@H]2c2ccn(C)c(=O)c2)C2CC2)c1 | 15 | 45 | 15 | – | 3.5 | 1.7 | – | –
COCCCc1cc(CN(C(=O)[C@H]2CNCC[C@@H]2c2ccn(C)c(=O)c2)C2CC2)cc(-c2ccccc2)c1 | 23 | 0 | 8 | – | 81 | 18 | – | –
COCCCc1cc(CN(C(=O)[C@H]2CNCC[C@@H]2c2ccn(C)c(=O)c2)C2CC2)c2ccccc2c1 | 54 | 34 | 4 | 17000 | 1.4 | 0.4 | – | –
COCCCc1cc(CN(C(=O)[C@H]2CNCC[C@@H]2c2ccn(C)c(=O)c2)C2CC2)c2ccccc2n1 | 95 | 13 | 1 | > 29000 | 3 | 1.4 | – | –
COCCCc1cc(CN(C(=O)[C@H]2CNCC[C@@H]2c2ccn(C)c(=O)c2)C2CC2)c2ncccc2c1 | 85 | 16 | – | 27000 | 2.2 | 0.8 | 2 | –
COCCCn1cc(CN(C(=O)[C@H]2CNCC[C@@H]2c2ccn(C)c(=O)c2)C2CC2)c2c(F)cccc21 | 41 | 0 | – | > 29000 | 0.87 | 0.32 | 8 | –
COCCCn1cc(CN(C(=O)[C@H]2CNCC[C@@H]2c2ccn(C)c(=O)c2)C2CC2)c2c(Cl)cccc21 | 48 | 19 | – | 23000 | 0.64 | 0.12 | 22 | –
COCCCn1cc(CN(C(=O)[C@H]2CNCC[C@@H]2c2ccn(C)c(=O)c2)C2CC2)c2c(Br)cccc21 | 63 | 48 | – | 11000 | 0.57 | 0.07 | – | 3
Cn1ccc([C@H]2CCNC[C@@H]2C(=O)N(Cc2cn(Cc3ccccc3)c3cccc(F)c23)C2CC2)cc1=O | 19 | 43 | – | – | 0.62 | 0.02 | – | 16
Cn1ccc([C@H]2CCNC[C@@H]2C(=O)N(Cc2cn(Cc3cccc(F)c3)c3cccc(F)c23)C2CC2)cc1=O | 18 | 39 | – | 1200 | 0.63 | 0.06 | 30 | –
Cn1ccc([C@H]2CCNC[C@@H]2C(=O)N(Cc2cn(Cc3ccc(F)cc3)c3cccc(F)c23)C2CC2)cc1=O | 16 | 70 | – | 750 | 0.48 | 0.05 | 17 | –

From ChEMBL document CHEMBL1795332, “Renin inhibitors for the treatment of hypertension: design and optimization of a novel series of pyridone-substituted piperidines” (Bioorg Med Chem Lett, 2011)
